Test results taken from ChEMBL document CHEMBL3351641, “Bradykinin antagonists and thiazolidinone derivatives as new potential anti-cancer compounds” (Bioorg Med Chem, 2014).
Blank lines part the entries; values can stand above or below the compound they belong to. Activity calls are given as the source filed them. The rule behind the calls is not given here.

Legend:
[1] = Cytotoxicity against human U373 cells assessed as reduction in cell viability after 72 hrs by MTT assay; format: functional, cell-based, U-373MG ATCC; settings: U373 MG
In short: (§1)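 Cells seeded in triplicate at 3 × 10³ cells/well: 293_CHI3L1, U373 and C6 in DMEM; UPN1 in alpha-MEM; Granta, JeKo and Mino in RPMI. Compounds added by serial dilution at final 0.01, 0.1, 1, 10 and 100 µM for 72 h. MTT read-out gives viable cells as % of DMSO vehicle control. IC50 is the concentration giving 50% cell death versus control.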

C6 [2] = assay: Cytotoxicity against rat C6 cells assessed as reduction in cell viability after 72 hrs by MTT assay; format: functional, cell-based; settings: C6, 72 h; in short: as §1
HEK293 [3] = assay: Cytotoxicity against HEK293 cells overexpressing CHI3L1 gene assessed as reduction in cell viability after 72 hrs by MTT assay; format: functional, cell-based; settings: Homo sapiens, HEK293, 72 h; in short: as §1
Granta [4] = assay: Cytotoxicity against human Granta cells assessed as reduction in cell viability after 72 hrs by MTT assay; format: functional, cell-based; in short: as §1
[5] = Cytotoxicity against human Jeko cells assessed as reduction in cell viability after 72 hrs by MTT assay; format: functional, cell-based; settings: JeKo-1, 72 h; in short: as §1
[6] = Cytotoxicity against human UPN1 cells assessed as reduction in cell viability after 72 hrs by MTT assay; format: functional, cell-based; settings: UPN1, 72 h; in short: as §1
C6 [7] = assay: Cytotoxicity against rat C6 cells assessed as reduction in cell viability at 1 uM after 72 hrs by MTT assay in presence of temozolomide; format: functional
In short: (§2)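 U373 or C6 glioma cells seeded in triplicate at 3 × 10³ cells/well in DMEM. Exposed 72 h to temozolomide at final 10, 100, 250, 500 and 1000, alone or combined with 1 µM bradykinin antagonist. MTT read-out gives viability as % of vehicle control. Mean of two experiments run in triplicate.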

U-373MG ATCC = assay: (§3) Cytotoxicity against human U373 cells assessed as reduction in cell viability at 1 uM after 72 hrs by MTT assay in presence of temozolomide; format: functional; in short: as §2
[8] = Cytotoxicity against human Mino cells assessed as reduction in cell viability after 72 hrs by MTT assay; format: functional, cell-based; in short: as §1
[9] = Cytotoxicity against human Small cell lung cancer cells assessed as reduction in cell viability after 72 hrs by MTT assay; format: functional, cell-based; settings: Cancer cell lines
[10] = Antitumor activity against human Small cell lung cancer cells xenografted in mouse assessed as tumor growth inhibition; format: functional, Cancer cell lines
[11] = target: T1, Mitogen-activated protein kinase; ERK1/ERK2 (Homo sapiens) (UniProt P27361+P28482); assay: Inhibition of ERK1/2 phosphorylation in human HEK293 cells overexpressing CHI3L1 gene after 24 hrs by Western blot analysis; format: cell-based
In short: (§4)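 293_CHI3L1 or U373 cells seeded in triplicate at 10⁵ cells/well in DMEM/10% FBS and grown to near-confluence. Serum-starved 24 h; U373 then stimulated with 10% FBS. Treated with compound 24 h. Lysates run on 10% SDS–PAGE and blotted for phospho-ERK1/2 or phospho-AKT1 (4 °C overnight), ECL detection. Membranes stripped and reprobed for β-actin.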

[12] = target: RAC-alpha serine/threonine-protein kinase (Homo sapiens) (UniProt P31749); assay: Inhibition of AKT1 phosphorylation in human HEK293 cells overexpressing CHI3L1 gene after 24 hrs by Western blot analysis; format: cell-based; in short: as §4
[13] = target: T1, Mitogen-activated protein kinase; ERK1/ERK2 (Homo sapiens); assay: Inhibition of ERK1/2 phosphorylation in human U373 cells overexpressing CHI3L1 gene after 24 hrs by Western blot analysis; format: cell-based; settings: U-373MG ATCC; in short: as §4
[14] = target: RAC-alpha serine/threonine-protein kinase (Homo sapiens) (UniProt P31749); assay: Inhibition of AKT1 phosphorylation in human U373 cells overexpressing CHI3L1 gene after 24 hrs by Western blot analysis; format: cell-based; settings: U-373MG ATCC; in short: as §4
[15] = target: T1, Mitogen-activated protein kinase; ERK1/ERK2 (Homo sapiens); assay: Inhibition of ERK1/2 phosphorylation in human HEK293 cells overexpressing CHI3L1 gene at 10 uM after 24 hrs by Western blot analysis; format: cell-based; in short: as §4
[16] = target: T1, Mitogen-activated protein kinase; ERK1/ERK2 (Homo sapiens); assay: Inhibition of ERK1/2 phosphorylation in human HEK293 cells overexpressing CHI3L1 gene at 50 uM after 24 hrs by Western blot analysis; format: cell-based; in short: as §4
[17] = target: RAC-alpha serine/threonine-protein kinase (Homo sapiens) (UniProt P31749); assay: Inhibition of AKT1 phosphorylation in human HEK293 cells overexpressing CHI3L1 gene at 50 uM after 24 hrs by Western blot analysis; format: cell-based; in short: as §4
HEK293 [18] = assay: Cytotoxicity against HEK293 cells overexpressing CHI3L1 gene assessed as reduction in cell viability at 50 uM after 72 hrs by MTT assay; format: functional, cell-based; settings: Homo sapiens
[19] = target: RAC-alpha serine/threonine-protein kinase (Homo sapiens) (UniProt P31749); assay: Inhibition of AKT1 phosphorylation in human HEK293 cells overexpressing CHI3L1 gene at 10 uM after 24 hrs by Western blot analysis; format: cell-based; in short: as §4
[20] = target: RAC-alpha serine/threonine-protein kinase (Homo sapiens) (UniProt P31749); assay: Inhibition of AKT1 phosphorylation in human U373 cells at 10 uM after 24 hrs by Western blot analysis; format: cell-based; settings: U-373MG ATCC; in short: as §4
[21] = target: T1, Mitogen-activated protein kinase; ERK1/ERK2 (Homo sapiens); assay: Inhibition of ERK1/2 phosphorylation in human U373 cells at 50 uM after 24 hrs by Western blot analysis; format: cell-based; settings: U-373MG ATCC; in short: as §4
[22] = as §3; format: functional, U-373MG ATCC; in short: as §2
Granta [23] = assay: Cytotoxicity against human Granta cells assessed as reduction in cell viability at 100 uM after 72 hrs by MTT assay; format: functional, cell-based; in short: as §1
Mino = assay: Cytotoxicity against human Mino cells assessed as reduction in cell viability at 100 uM after 72 hrs by MTT assay; format: functional, cell-based; in short: as §1
[24] = Cytotoxicity against human Jeko cells assessed as viable cells at 100 uM after 72 hrs by MTT assay; format: functional; settings: JeKo-1, 72 h, read-out: Activity; in short: as §1
[25] = Cytotoxicity against human UPN1 cells assessed as viable cells at 100 uM after 72 hrs by MTT assay; format: functional; settings: UPN1, 72 h, read-out: Activity; in short: as §1

Chain of RAC-alpha serine/threonine-protein kinase (Homo sapiens) (P31749 whole entry): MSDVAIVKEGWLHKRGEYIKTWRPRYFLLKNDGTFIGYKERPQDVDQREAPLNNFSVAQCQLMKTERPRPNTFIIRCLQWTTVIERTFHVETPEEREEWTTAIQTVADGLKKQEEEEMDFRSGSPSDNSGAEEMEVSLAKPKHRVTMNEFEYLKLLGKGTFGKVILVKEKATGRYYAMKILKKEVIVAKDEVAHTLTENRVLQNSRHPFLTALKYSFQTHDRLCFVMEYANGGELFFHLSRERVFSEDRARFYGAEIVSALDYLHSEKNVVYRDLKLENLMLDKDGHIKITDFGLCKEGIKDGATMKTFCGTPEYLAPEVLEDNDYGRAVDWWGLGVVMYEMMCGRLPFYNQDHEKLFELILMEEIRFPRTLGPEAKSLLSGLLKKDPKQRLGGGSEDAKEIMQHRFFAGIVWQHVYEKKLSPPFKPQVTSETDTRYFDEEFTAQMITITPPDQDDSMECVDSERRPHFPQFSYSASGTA
T1 sequence (P27361 whole entry, looked up): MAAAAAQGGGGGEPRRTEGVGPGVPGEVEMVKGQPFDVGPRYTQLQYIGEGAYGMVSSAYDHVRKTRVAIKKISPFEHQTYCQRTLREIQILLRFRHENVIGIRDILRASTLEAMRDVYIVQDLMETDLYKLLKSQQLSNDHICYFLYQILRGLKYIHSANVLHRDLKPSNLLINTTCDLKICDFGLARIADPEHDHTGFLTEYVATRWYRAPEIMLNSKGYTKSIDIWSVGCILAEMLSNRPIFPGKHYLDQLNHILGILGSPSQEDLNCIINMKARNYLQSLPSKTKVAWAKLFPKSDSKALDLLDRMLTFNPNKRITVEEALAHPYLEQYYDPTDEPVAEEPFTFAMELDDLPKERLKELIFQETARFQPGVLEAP
T1 sequence (P28482 whole entry, looked up): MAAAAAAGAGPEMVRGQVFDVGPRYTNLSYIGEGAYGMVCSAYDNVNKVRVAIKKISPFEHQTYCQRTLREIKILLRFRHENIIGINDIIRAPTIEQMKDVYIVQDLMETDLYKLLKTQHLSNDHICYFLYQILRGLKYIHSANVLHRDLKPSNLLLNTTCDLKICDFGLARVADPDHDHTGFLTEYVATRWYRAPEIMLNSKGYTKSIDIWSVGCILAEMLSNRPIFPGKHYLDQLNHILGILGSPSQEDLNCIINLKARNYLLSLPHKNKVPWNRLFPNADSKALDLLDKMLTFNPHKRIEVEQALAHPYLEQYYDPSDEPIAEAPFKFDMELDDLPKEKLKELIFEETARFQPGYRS

SMILES: CC1(C)CC(NC(=O)[C@H](Cc2ccc(OCc3c(Cl)cccc3Cl)cc2)NC(=O)OCC2c3ccccc3-c3ccccc32)CC(C)(C)N1
- IC50 [1]: 20 µM
- IC50 (C6 [2]): 15 µM
- IC50 (HEK293 [3]): 25.8 µM
- IC50 (Granta [4]): 41.2 µM
- IC50 [5]: 52.3 µM
- IC50 [6]: > 100 µM
- Activity (C6 [7]): inactive
- Activity (U-373MG ATCC): inactive

SMILES: COc1ccc(-c2nnc(NC(=O)CN3C(=O)S/C(=C\c4ccc(N(C)C)cc4)C3=O)o2)cc1
- IC50 (Granta [4]): > 100 µM
- IC50 [5]: > 100 µM
- IC50 [6]: > 100 µM

SMILES: O=C1N=C(N2N=C(c3ccc(Cl)cc3)CC2c2ccc(Cl)cc2)S/C1=C1\C(=O)Nc2ccc(Br)cc21 (configuration not stated)
- IC50 [8]: 0.73 µM

SMILES: O=C1N=C(N2N=C(c3ccc(Br)cc3)CC2c2ccc(Cl)cc2)S/C1=C1\C(=O)Nc2ccc(Cl)cc21 (configuration not stated)
- IC50 [8]: 7.4 µM

- inhibition [11]: Dose-dependent effect
- inhibition [12]: Dose-dependent effect
- inhibition [13]: Dose-dependent effect
- inhibition [14]: Dose-dependent effect
- inhibition [15]: Active
- inhibition [16]: Active
- inhibition [17]: Active
- inhibition [19]: Active
- inhibition [20]: Active
- inhibition [21]: inactive
SMILES: CC1(C)CC(NC(=O)[C@H](Cc2ccc(OCc3c(Cl)cccc3Cl)cc2)NC(=O)/C=C/c2c(F)c(F)c(F)c(F)c2F)CC(C)(C)N1
- IC50 [1]: 3.3 µM
- IC50 (C6 [2]): 4 µM
- IC50 (HEK293 [3]): 3.8 µM
- IC50 (Granta [4]): 63.3 µM
- IC50 [5]: 49.3 µM
- IC50 [6]: > 100 µM
- IC50 [9]: 1.8 µM
- TGI [10]: 91%
- inhibition (HEK293 [18]): Active
- Activity (C6 [7]): 80%
- Activity [22]: 80%

- inhibition [11]: inactive
- inhibition [12]: inactive
- inhibition [13]: inactive
- inhibition [14]: inactive
SMILES: N=C(N)NCCC[C@H](NC(=O)C1CC2CCCCC2N1C(=O)[C@H](NC(=O)[C@H](CO)NC(=O)[C@@H](NC(=O)CNC(=O)[C@@H]1C[C@@H](O)CN1C(=O)[C@@H]1CCCN1C(=O)[C@H](CCCNC(=N)N)NC(=O)[C@@H](CCCNC(=N)N)NC(=O)/C=C/c1c(F)c(F)c(F)c(F)c1F)C1Cc2ccccc2C1)C1Cc2ccccc2C1)C(=O)O (some centres not stated)
- IC50 [1]: > 100 µM
- IC50 (C6 [2]): 37 µM
- IC50 (HEK293 [3]): 67.9 µM
- IC50 (Granta [4]): > 100 µM
- IC50 [5]: 50.5 µM
- IC50 [6]: > 100 µM

SMILES: O=C1N=C(N2N=C(c3ccc(Br)cc3)CC2c2ccc(Cl)cc2)S/C1=C1\C(=O)Nc2ccccc21 (configuration not stated)
- IC50 [8]: 10 µM

SMILES: O=C1N=C(N2N=C(c3ccc(Cl)cc3)CC2c2ccc(Cl)cc2)S/C1=C1\C(=O)Nc2ccccc21 (configuration not stated)
- IC50 [8]: 68.2 µM
- Activity (Granta [23]): inactive
- Activity (Mino): inactive
- viability at 100 µM [24]: 60%
- viability at 100 µM [25]: 60%

SMILES: CN(C)c1ccc(C2CC(c3ccc(Cl)cc3)=NN2C2=NC(=O)/C(=C3/C(=O)Nc4ccc(Br)cc43)S2)cc1 (configuration not stated)
- IC50 [8]: 0.16 µM

SMILES: O=C1N=C(N2N=C(c3ccc(Cl)cc3)CC2c2ccc(Cl)cc2)S/C1=C1\C(=O)Nc2ccc(Cl)cc21 (configuration not stated)
- IC50 (C6 [2]): 1.22 µM
- IC50 [8]: 80.7 µM

SMILES: O=C1N=C(N2N=C(c3ccc(Br)cc3)CC2c2ccc(Cl)cc2)S/C1=C1\C(=O)Nc2ccc(Br)cc21 (configuration not stated)
- IC50 [8]: 0.27 µM

SMILES: O=C1N=C(Nc2ccc(O)cc2)S/C1=C\c1ccc(Cl)cc1
- IC50 (Granta [4]): > 100 µM
- IC50 [5]: > 100 µM
- IC50 [6]: > 100 µM
- IC50 [8]: 61.2 µM

SMILES: COc1ccc(NC(=O)COc2ccc(Cl)cc2/C=C2\SC(=S)N(Nc3nc4ccccc4s3)C2=O)cc1
- IC50 [8]: 55.3 µM

SMILES: O=C1N=C(N2N=C(c3ccccc3)CC2c2ccc(Cl)cc2)S/C1=C1\C(=O)Nc2ccccc21 (configuration not stated)
- IC50 (Granta [4]): > 100 µM
- IC50 [5]: > 100 µM
- IC50 [6]: > 100 µM
